Screening data deposited in PubChem BioAssay by Johns Hopkins Ion Channel Center.
Kir21 block: blocks the mouse Kir2.1 inward-rectifier potassium channel; P35561; actives 0.85% (n = 310,000); B-score at 10 µM; HEK293-Kir2.1, FluxOR thallium flux fluorescence; active compounds read low;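 active = fluorescence ratio B-score at or below minus 3 SD of library scores, with starting-brightness B-score within 2 SD, cut at about -4.2 in these data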;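 note: channel flux triggered by added potassium and thallium sulfate stimulus; B-score of peak minus minimum fluorescence over baseline after thallium stimulus; more negative B-score means stronger Kir2.1 block with less thallium influx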
KCNK3 block: human KCNK3 channel inhibition, primary screen. actives 0.84% (n = 340,000). CHO-KCNK3 thallium flux, FluxOR fluorescence; active compounds read low. B-score at 10 µM;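 active = B-score under library mean minus 4 SD, starting fluorescence ratio at most library mean plus 5 SD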;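 note: more negative B-score means stronger inhibition of thallium flux through KCNK3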
KCNQ1 pot: human KCNQ1 channel potentiation or activation; CHO-K1 KCNQ1, thallium flux FluxOR fluorescence; active compounds read high; B-score at 10 µM; actives 0.35% (n = 310,000); AID 2648;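 active = fluorescence ratio B-score, a plate-corrected score, at least three library SD, with initial intensity B-score within 5 SD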
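Schedule – 37 °C overnight plating, 90-min dark dye load, 20-min compound pretreatment · System – stable KCNQ1 CHO-K1 line · Probe or stimulus – thallium- and potassium-containing depolarizing buffer · Measured by – kinetic FluxOR fluorescence, 10 s baseline plus 110 s post-stimulus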
KCNQ1 block: inhibitors of human KCNQ1 potassium channel. P51787. CHO-K1 KCNQ1, FluxOR thallium flux fluorescence; active compounds read high. B-score at 10 µM. actives 1.3% (n = 310,000);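 active = compounds whose thallium flux B-score, printed positive for inhibition, exceeds three library SD while starting fluorescence stays within three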;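 note: channel opened by potassium depolarization with thallium stimulus after 20 min compound exposure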
KCNK9 block: human KCNK9 channel inhibition. Q9NPC2. HEK293 KCNK9, FluxOR thallium flux fluorescence; active compounds read low. B-score at 10 µM. actives 1.2% (n = 310,000);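 active = ratio B-score over 3 SD below the library mean, with starting fluorescence within 5 SD of its mean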;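 note: negative B-score means less thallium flux so channel inhibition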
Target sequence (Q9NPC2 whole entry, looked up): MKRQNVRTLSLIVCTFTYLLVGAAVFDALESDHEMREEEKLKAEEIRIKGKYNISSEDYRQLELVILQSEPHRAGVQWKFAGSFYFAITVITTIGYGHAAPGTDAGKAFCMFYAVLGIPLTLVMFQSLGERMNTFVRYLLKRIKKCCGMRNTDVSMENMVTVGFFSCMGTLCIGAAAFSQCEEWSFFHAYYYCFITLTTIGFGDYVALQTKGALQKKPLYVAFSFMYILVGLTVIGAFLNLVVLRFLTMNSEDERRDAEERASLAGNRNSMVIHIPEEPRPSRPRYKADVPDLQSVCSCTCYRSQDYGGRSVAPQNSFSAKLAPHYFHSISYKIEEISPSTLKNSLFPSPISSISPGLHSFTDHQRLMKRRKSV
hERG protect: compounds protecting human hERG from proarrhythmic drug block | Q12809 | CHO-hERG, FluxOR thallium flux, dofetilide IC70 present | activation (rescue from dofetilide block), less the hit threshold, % at 10 µM | actives 0.51% (n = 310,000);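 active = activation above the mean of controls blocked by dofetilide plus 5 SD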;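 note: thallium influx through hERG after potassium depolarization seen as dye fluorescence rise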
Active calls of the source: *. This is a sample that favours compounds with a hit; in the whole collection about 3.7% have one here.

`O=S(=O)(c1ccc(F)cc1)c1snnc1-c1ccccc1` gave Kir21 block -15*, KCNK3 block inactive, KCNQ1 pot inactive, KCNQ1 block inactive, KCNK9 block inactive and hERG protect -12.
For CC(C)CCNC(=O)Cn1c(=O)oc2cc(S(=O)(=O)N3CCc4ccccc43)ccc21 the results were Kir21 block -0.56, KCNK3 block inactive, KCNQ1 pot inactive, KCNQ1 block inactive, KCNK9 block -9.2* and hERG protect -1.
For CCOC(=O)C(C)Sc1nc2c(cnn2-c2ccc(F)cc2)c(=O)[nH]1 (centres undefined) the results were Kir21 block -2.6, KCNK3 block inactive, KCNQ1 pot inactive, KCNQ1 block inactive, KCNK9 block inactive and hERG protect -14.
CN(CC(=O)NCc1cccc(F)c1)C(=O)c1ccco1 was read as Kir21 block 1.6, KCNK3 block inactive, KCNQ1 pot inactive, KCNQ1 block inactive, KCNK9 block inactive and hERG protect 6.5*.
Screening CCCOc1ccc(Cc2c(Cl)nc(SC)nc2N(C)C)cc1 returned Kir21 block -0.47, KCNK3 block inactive, KCNQ1 pot inactive, KCNQ1 block inactive, KCNK9 block inactive and hERG protect -10.
Screening CC(C)[N+]1(C)[C@@H]2CC[C@H]1CC(OC(=O)C(CO)c1ccccc1)C2 (some centres undefined) returned Kir21 block -0.11, KCNK3 block inactive, KCNQ1 pot 22*, KCNQ1 block inactive and KCNK9 block inactive.
COc1cccc(C(=O)NNC(=O)C(=O)Nc2cccc3ccccc23)c1 was read as Kir21 block -0.68, KCNK3 block inactive, KCNQ1 pot 36*, KCNQ1 block inactive, KCNK9 block inactive and hERG protect 43*.
`O=C(N/N=C\c1cccc(OC(=O)c2ccco2)c1)c1ccc2c(c1)OCO2` gave Kir21 block -0.12, KCNK3 block inactive, KCNQ1 pot inactive, KCNQ1 block inactive, KCNK9 block inactive and hERG protect -3.
COC(=O)C1=C(C)N(C)C(C)=C(C(=O)OC)C1c1ccncc1 was read as Kir21 block -0.67, KCNK3 block inactive, KCNQ1 pot inactive, KCNQ1 block inactive, KCNK9 block inactive and hERG protect -14.
`Cc1ccc(N2C(=O)c3ccccc3C2C(=O)c2ccc(O)cc2O)cc1` (centres undefined) gave Kir21 block 0.92, KCNK3 block inactive, KCNQ1 pot inactive, KCNQ1 block inactive, KCNK9 block inactive and hERG protect -2.
Screening CN(C)CCNC(=O)c1ccc(CS(=O)(=O)c2ccc(Br)cc2)o1 returned Kir21 block -0.08, KCNK3 block inactive, KCNQ1 pot inactive, KCNQ1 block inactive, KCNK9 block inactive and hERG protect -1.
Screening COc1ccccc1C(=O)NCC(=O)N1CC=C(c2ccccc2)CC1 returned KCNK3 block inactive.
CCCCOC(=O)c1cc(C)nc2ccc(Br)cc12 was read as Kir21 block -0.62, KCNK3 block inactive, KCNQ1 pot inactive, KCNQ1 block inactive, KCNK9 block inactive and hERG protect 6.5*.
Screening CC1CCN(CCOCCOc2ccc(Cl)cc2Br)CC1 returned Kir21 block -2.8, KCNK3 block inactive, KCNQ1 pot inactive, KCNQ1 block 6*, KCNK9 block inactive and hERG protect -9.
`COc1ccc(OC)c(NC(=O)C(=O)NNC(=O)c2cccs2)c1` gave Kir21 block 0.02, KCNK3 block inactive, KCNQ1 pot inactive, KCNQ1 block inactive, KCNK9 block inactive and hERG protect 5.5*.
For COc1cc2c(c(O)c1OC)-c1c(cc(OC)c(OC)c1O)[C@@H](OC(=O)c1ccccc1)[C@@](C)(O)[C@@H](C)[C@@H]2OC(C)=O the results were Kir21 block -0.22, KCNQ1 pot inactive, KCNQ1 block inactive, KCNK9 block inactive and hERG protect 4.7*.
Screening COc1ccc(-c2cc(C(=O)OCC(=O)NC(C)C)c3ccccc3n2)cc1 returned Kir21 block -4.4*, KCNK3 block inactive, KCNQ1 pot inactive, KCNQ1 block inactive, KCNK9 block inactive and hERG protect -5.
For CCOc1ccc2nc(/N=C/c3c(C)[nH]n(-c4ccccc4)c3=O)sc2c1 the results were Kir21 block -0.04, KCNK3 block inactive, KCNQ1 pot 55*, KCNQ1 block inactive, KCNK9 block inactive and hERG protect 58*.
Cn1nc(-c2ccc(N3CCOCC3)c(NS(=O)(=O)c3ccc(Cl)cc3)c2)c2ccccc2c1=O was read as KCNK3 block -10*.
`Cc1cccc2cc3c(NC(=O)C(C)(C)C)nn(CC(C)C)c3nc12` gave Kir21 block 0.84, KCNK3 block inactive, KCNQ1 pot inactive, KCNQ1 block inactive, KCNK9 block inactive and hERG protect -4.
Screening Cc1ccc(/C=C/c2ccc(N(C)C)cc2)[n+](C)c1 returned Kir21 block -5.5, KCNK3 block inactive, KCNQ1 pot inactive, KCNQ1 block 9*, KCNK9 block inactive and hERG protect -29.
COC(=O)c1c(NC(=O)CSc2nnnn2-c2ccc3c(c2)OCO3)sc(C)c1C was read as Kir21 block 0.58, KCNK3 block inactive, KCNQ1 pot inactive, KCNQ1 block inactive, KCNK9 block -6.9* and hERG protect 3.
`COCC(C)N1CC(O)=C(c2nc(-c3ccc(Cl)cc3)cs2)C1=N` (centres undefined) gave Kir21 block 0.03, KCNK3 block inactive, KCNQ1 pot inactive, KCNQ1 block inactive, KCNK9 block inactive and hERG protect -1.
For COc1ccccc1OCCCOc1ccc(C)cc1Br the results were Kir21 block 0.03, KCNK3 block inactive, KCNQ1 pot inactive, KCNQ1 block inactive, KCNK9 block inactive and hERG protect -5.
For CC1Cc2ccccc2N1S(=O)(=O)c1cccc(C(=O)NCc2ccncc2)c1 (centres undefined) the results were KCNK3 block -9.5*.
Screening CCOC(=O)c1cc(C(=O)OCC)c2cc(Br)ccc2n1 returned Kir21 block -0.53, KCNK3 block inactive, KCNQ1 pot inactive, KCNQ1 block inactive, KCNK9 block inactive and hERG protect -11.
Screening CC1CN(S(=O)(=O)c2cc(C(=O)NC(C)c3cccnc3)ccc2Cl)CC(C)O1 (centres undefined) returned KCNK3 block inactive.
`CCCCn1c2c(c(=N)c3c1CCC3)CCC2` gave KCNK3 block inactive.
